How the values were obtained:
[1] = tested on: CC(C)[C@H](NC(=O)[C@H](CCC(=O)O)NC(=O)[C@H](CCC(=O)O)NC(=O)[C@@H](NC(=O)[C@H](CCC(=O)O)NC(=O)[C@H](CC(=O)O)NC(=O)[C@H](CC(=O)O)NC(=O)[C@@H](N)CCC(=O)O)[C@@H](C)c1ccc(O)cc1)C(=O)O; test: (§1) Affinity towards tyrosine kinase Syk
Outline: (§2)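 Syk purified from rat spleen (1 unit = 1 pmol phosphate/min to polyGlu4Tyr at 0.1 mg/mL). Kinetic assays at 30 °C in 50 mM Tris/HCl pH 7.5, 5 mM MnCl2, 20 µM [γ33P]ATP, 10 units enzyme, varied peptide substrate. Stopped with 1 N HCl, heated to hydrolyse ATP, Pi removed as phosphomolybdic complex; aqueous phosphopeptide counted by scintillation; Km derived.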

[2] = tested on: CC(C)[C@H](NC(=O)[C@H](CCC(=O)O)NC(=O)[C@H](CCC(=O)O)NC(=O)[C@@H]1Cc2cc(O)ccc2CN1C(=O)[C@H](CCC(=O)O)NC(=O)[C@H](CC(=O)O)NC(=O)[C@H](CC(=O)O)NC(=O)[C@@H](N)CCC(=O)O)C(=O)O; test: as §1; outline: as §2
[3] = tested on: CC(C)[C@H](NC(=O)[C@H](CCC(=O)O)NC(=O)[C@H](CCC(=O)O)NC(=O)[C@@]1(NC(=O)[C@H](CCC(=O)O)NC(=O)[C@H](CC(=O)O)NC(=O)[C@H](CC(=O)O)NC(=O)[C@@H](N)CCC(=O)O)CCc2cc(O)ccc2C1)C(=O)O; test: as §1; outline: as §2
[4] = tested on: CC(C)[C@H](NC(=O)[C@H](CCC(=O)O)NC(=O)[C@H](CCC(=O)O)NC(=O)[C@@]1(NC(=O)[C@H](CCC(=O)O)NC(=O)[C@H](CC(=O)O)NC(=O)[C@H](CC(=O)O)NC(=O)[C@@H](N)CCC(=O)O)Cc2ccc(O)cc2C1)C(=O)O; test: as §1; outline: as §2
[5] = tested on: CC(C)[C@H](NC(=O)[C@H](CCC(=O)O)NC(=O)[C@H](CCC(=O)O)NC(=O)[C@H](Cc1ccc(O)cc1)NC(=O)[C@H](CCC(=O)O)NC(=O)[C@H](CC(=O)O)NC(=O)[C@H](CC(=O)O)NC(=O)[C@@H](N)CCC(=O)O)C(=O)O; test: as §1; outline: as §2
[6] = tested on: CC(C)[C@H](NC(=O)[C@H](CCC(=O)O)NC(=O)[C@H](CCC(=O)O)NC(=O)[C@H](Cc1cccc(O)c1)NC(=O)[C@H](CCC(=O)O)NC(=O)[C@H](CC(=O)O)NC(=O)[C@H](CC(=O)O)NC(=O)[C@@H](N)CCC(=O)O)C(=O)O; test: as §1; outline: as §2
[7] = tested on: CC(C)[C@H](NC(=O)[C@H](CCC(=O)O)NC(=O)[C@H](CCC(=O)O)NC(=O)[C@H](NC(=O)[C@H](CCC(=O)O)NC(=O)[C@H](CC(=O)O)NC(=O)[C@H](CC(=O)O)NC(=O)[C@@H](N)CCC(=O)O)[C@@H](C)c1ccc(O)cc1)C(=O)O; test: as §1; outline: as §2
[8] = tested on: CC(C)[C@H](NC(=O)[C@H](CCC(=O)O)NC(=O)[C@H](CCC(=O)O)NC(=O)[C@H]1Cc2cc(O)ccc2CN1C(=O)[C@H](CCC(=O)O)NC(=O)[C@H](CC(=O)O)NC(=O)[C@H](CC(=O)O)NC(=O)[C@@H](N)CCC(=O)O)C(=O)O; test: as §1; outline: as §2
[9] = tested on: CC(C)[C@H](NC(=O)[C@H](CCC(=O)O)NC(=O)[C@H](CCC(=O)O)NC(=O)[C@](C)(Cc1ccc(O)cc1)NC(=O)[C@H](CCC(=O)O)NC(=O)[C@H](CC(=O)O)NC(=O)[C@H](CC(=O)O)NC(=O)[C@@H](N)CCC(=O)O)C(=O)O; test: as §1; outline: as §2
[10] = tested on: CC(C)[C@H](NC(=O)[C@H](CCC(=O)O)NC(=O)[C@H](CCC(=O)O)NC(=O)[C@]1(NC(=O)[C@H](CCC(=O)O)NC(=O)[C@H](CC(=O)O)NC(=O)[C@H](CC(=O)O)NC(=O)[C@@H](N)CCC(=O)O)CCc2cc(O)ccc2C1)C(=O)O; test: as §1; outline: as §2
[11] = tested on: CC(C)[C@H](NC(=O)[C@H](CCC(=O)O)NC(=O)[C@H](CCC(=O)O)NC(=O)[C@]1(NC(=O)[C@H](CCC(=O)O)NC(=O)[C@H](CC(=O)O)NC(=O)[C@H](CC(=O)O)NC(=O)[C@@H](N)CCC(=O)O)Cc2ccc(O)cc2C1)C(=O)O; test: as §1; outline: as §2

Tyrosine-protein kinase SYK (Homo sapiens) (from UniProt P43405)
Km [1]: 6.5 µM
Km [2]: 124 µM
Km [3]: 3.6 µM
Km [4]: 146 µM
Km [5]: 3.6 µM
Km [6]: 5.5 µM
Km [7]: 63.2 µM
Km [8]: 136 µM
Km [9]: 87.7 µM
Km [10]: 98 µM
Km [11]: 17.3 µM
